Reference: ChEMBL document CHEMBL3352512, “Thiazolidone derivatives as inhibitors of chikungunya virus” (Eur J Med Chem, 2015)
Active and inactive are the calls of the source. The calls are words filed in the database; no cut-off is given here.

Columns and labels:
Chikungunya virus [1] = experiment: Antiviral activity against Chikungunya virus LR2006_OPY1 infected in african green monkey Vero cells assessed as reduction in virus-induced cytopathogenicity at 100 ug/mL after 3 days by cell titer-blue fluorescent assay; type: functional, cell-based
[2] = Cytotoxicity against african green monkey Vero cells assessed as reduction in cell viability after 72 hrs by cell titer-blue fluorescent assay; type: cell-based; conditions: chlorocebus sabaeus
Method in brief: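 Uninfected Vero (CCL-81) cells were seeded at 1 × 10^5 cells/mL, grown for 24 h at 37°C with 5% CO2, then exposed to compound at 4 to 4000 µg/mL for 72 h. CellTiter-Blue was added for 2 h in the dark, and fluorescence was read at 560/590 nm. Viability is given as % of control, from at least three repeats.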

Chikungunya virus [3] = experiment: Antiviral activity against Chikungunya virus LR2006_OPY1 infected in african green monkey Vero cells assessed as reduction in virus-induced cytopathogenicity after 3 days by cell titer-blue fluorescent assay; type: functional, cell-based; conditions: 72 h

Row | Compound | inhibition (Chikungunya virus [1]) | CC50 at 72 h [2] [µM] | IC50 (Chikungunya virus [3]) [µM]
1 | COc1ccc(/C=C2\SC(=S)NC2=O)cc1 | inactive | > 100 | –
2 | O=C1NC(=S)S/C1=C\c1ccccc1[N+](=O)[O-] | inactive | > 100 | –
3 | O=C1NC(=S)S/C1=C\c1ccc(Cl)cc1 | inactive | > 100 | –
4 | O=C1NC(=S)S/C1=C\c1ccc(O)cc1 | inactive | > 100 | –
5 | O=C1NC(=S)S/C1=C\c1ccc2ccccc2c1 | – | > 100 | 3.6
6 | CN(C)c1ccc(/C=C2\SC(=S)NC2=O)cc1 | inactive | > 100 | –
7 | NC1=NC(=O)/C(=C/c2ccccc2[N+](=O)[O-])S1 | – | > 100 | 40.1
8 | O=C1NC(=S)S/C1=C\c1cccs1 | inactive | > 100 | –
9 | N=C1NC(=O)/C(=C/c2ccc(O)cc2)S1 [MIRIN] | inactive | > 100 | –
